# Results reported in PubChem BioAssay AID540324 (Johns Hopkins Ion Channel Center, 2011).
# Activity calls are given as the source filed them.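 The calls were made as follows: active = maximum inhibition above 30% at any tested concentration, with a dose response curve fitted; inactive = no inhibition at any dose or no dose response curve.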
# Experiment: thallium flux inhibition in parental HEK293 cells, SAR follow-up, counter-screen for KCNK9 inhibitor project, cell-based, FluxOR thallium flux, concentration-response, set 2 (AID 540324)
# Procedure, shortened: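 System – parental HEK293 cells lacking KCNK9 expression · Reagent – K+/Tl+ sulfate stimulus, 5x stock · Dosing – Ten-concentration dilution series per compound · Times – dye loading 90 min at room temperature in dark, compound exposure 20 min · Detection – fluorescence of thallium-sensitive FluxOR dye · Repeats – at least two replicates per compound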
row,SMILES,outcome
1,O=C(Nc1cccc(NC(=O)c2ccccc2)c1)c1ccccc1,inactive
2,Cc1cccc(C(=O)Nc2cccc(NC(=O)c3ccccc3)c2)c1,inactive
3,CCOc1ccccc1NC(=O)c1cccc(NC(=O)c2ccccc2OC)c1,inactive
4,O=C(Nc1cccc(NC(=O)c2ccncc2)c1)c1ccccc1,inactive
5,Cc1ccccc1C(=O)Nc1cccc(NC(=O)c2ccccc2)c1,inactive
6,CCOc1ccccc1NC(=O)c1cccc(NC(=O)c2ccc(OC)cc2)c1,inactive
7,COc1ccccc1C(=O)Nc1cccc(NC(=O)c2ccccc2OC(F)(F)F)c1,inactive
8,CCOc1ccccc1NC(=O)c1cccc(NC(=O)c2ccccc2C)c1,inactive
9,COc1ccccc1NC(=O)c1cccc(NC(=O)C2CCCCC2)c1,inactive
10,O=C(Nc1cccc(NC(=O)c2cccnc2)c1)c1ccccc1,inactive
11,Cc1cccc(C(=O)Nc2cccc(NC(=O)C3CCCCC3)c2)c1,inactive
12,CC(C)(C)c1ccc(C(=O)Nc2cccc(NC(=O)c3ccccc3)c2)cc1,inactive
13,Cc1cccc(C(=O)Nc2cccc(NC(=O)c3ccc(Cl)cc3)c2)c1,inactive
14,Cc1cccc(C(=O)Nc2cccc(NC(=O)c3ccco3)c2)c1,inactive
15,Cc1cccc(C(=O)Nc2cccc(NC(=O)c3ccccc3C)c2)c1,inactive
16,CCOc1ccccc1NC(=O)c1cccc(NC(=O)c2ccc(C(F)(F)F)cc2)c1,inactive
17,O=C(Nc1cccc(NC(=O)c2cccs2)c1)c1ccccc1,inactive
